# From ChEMBL document CHEMBL4406821, “Novel dual inhibitors targeting CDK4 and VEGFR2 synergistically suppressed cancer progression and angiogenesis” (Eur J Med Chem, 2019)
# Activity calls are given as the source filed them. The rule behind the calls is not given here.
# Key:
# SiHa = experiment: Induction of apoptosis in human SiHa cells at 40 nM incubated for 48 hrs by annexin V FITC and propidium iodide staining based flow cytometry; format: functional, cell-based
# Procedure, shortened: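 Annexin V-FITC/PI double staining with flow-cytometric readout. MDA-MB-231, T-47D, SiHa and HeLa cells were treated with graded concentrations for 48 h. MDA-MB-231 and T-47D were grown in DMEM and SiHa in 1640 medium, each with 10% FBS and 1% penicillin/streptomycin at 37°C under 5% CO2. Early- and late-stage apoptotic fractions were scored.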
# [1] = target: Tyrosine-protein kinase Lck (Homo sapiens) (UniProt P06239); experiment: Inhibition of recombinant human full length LCK at 1 uM using KVEKIGEGTYGVVYK as substrate incubated for 40 mins in presence of [gamma-33P]-ATP by scintillation counting method relative to control
# T47D = experiment: Antiproliferative activity against human T47D cells assessed as reduction in cell viability at 20 to 40 nM incubated for 48 hrs by EdU staining based laser scanning confocal microscopy; format: functional
# Procedure, shortened: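 Cells, 5×10^4, were seeded in 24-well plates and treated for 48 h. They were then labeled using an EdU Apollo 488 imaging kit with Hoechst 33342 nuclear stain and imaged by laser scanning confocal microscopy. Percent EdU-positive cells = EdU-positive/Hoechst-stained × 100%.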
# [2] = target: Death-associated protein kinase 1 (Homo sapiens) (UniProt P53355); experiment: Inhibition of recombinant human DAPK1 (1 to 296 residues) at 1 uM using KKLNRTLSFAEPG as substrate incubated for 40 mins in presence of [gamma-33P]-ATP by scintillation counting method relative to control
# Procedure, shortened: (§1)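 Tested at a single 1 uM in an outsourced commercial kinase-profiling panel, read as percent inhibition. Each value is the mean of two independent experiments.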
# [3] = Toxicity in BALB/c mouse assessed as effect on blood parameter by measuring MCH at 40 mg/kg, po administered once two days for 4 times by hematology analyzer; settings: in vivo
# [4] = tested on: Mitogen-activated protein kinase 14 (Homo sapiens), Q16539 [T106M]; experiment: Inhibition of recombinant human full length SAPK2a T106M mutant at 1 uM using myelin basic protein as substrate incubated for 40 mins in presence of [gamma-33P]-ATP by scintillation counting method relative to control; procedure, shortened: as §1
# [5] = target: cAMP-dependent protein kinase catalytic subunit PRKX (Homo sapiens) (UniProt P51817); experiment: Inhibition of recombinant human full length PrKX at 1 uM using RRRLSFAEPG as substrate incubated for 40 mins in presence of [gamma-33P]-ATP by scintillation counting method relative to control
# [6] = target: Proto-oncogene tyrosine-protein kinase ROS (Homo sapiens) (UniProt P08922); experiment: Inhibition of recombinant human ROS (1883 to end residues) at 1 uM using KKKSPGEYVNIEFG as substrate incubated for 40 mins in presence of [gamma-33P]-ATP by scintillation counting method relative to control
# [7] = Toxicity in NOD/SCID BALB/c mouse xenografted with human SiHa cells assessed as reduction in body weight at 20 to 40 mg/kg, po administered for 21 days; format: organism-based; settings: in vivo, 504 h
# [8] = target: Protein kinase C beta type (Homo sapiens) (UniProt P05771); experiment: Inhibition of recombinant human PKCbeta1 (2 to end residues) at 1 uM using histone H1 as substrate incubated for 40 mins in presence of [gamma-33P]-ATP by scintillation counting method relative to control
# [9] = target: Leucine-rich repeat serine/threonine-protein kinase 2 (Homo sapiens) (UniProt Q5S007); experiment: Inhibition of recombinant human LRRK2 (970 to end residues) at 1 uM using RLGRDKYKTLRQIRQ as substrate incubated for 40 mins in presence of [gamma-33P]-ATP by scintillation counting method relative to control
# [10] = tested on: PI3-kinase p110-alpha/p85-alpha (Homo sapiens), P27986+P42336 [E542K]; experiment: Inhibition of recombinant human full length PI3K p110alpha/p85alpha E542K mutant at 1 uM using phosphatidylinositol 4,5-bisphosphate as substrate incubated for 40 mins in presence of [gamma-33P]-ATP by scintillation counting method relative to control; format: protein-complex assay
# [11] = target: Mast/stem cell growth factor receptor Kit (Homo sapiens) (UniProt P10721); experiment: Inhibition of recombinant human cKIT (544 to end residues) at 1 uM using poly(Glu, Tyr) 4:1 as substrate incubated for 40 mins in presence of [gamma-33P]-ATP by scintillation counting method relative to control; procedure, shortened: as §1
# [12] = target: Casein kinase II subunit alpha (Homo sapiens) (UniProt P68400); experiment: Inhibition of recombinant full length human CK2alpha1 at 1 uM using RRRDDDSDDD as substrate incubated for 40 mins in presence of [gamma-33P]-ATP by scintillation counting method relative to control
# Procedure, shortened: (§2)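 Kinase panel profiling at 1 μM performed by Eurofins KinaseProfiler; percent inhibition reported as mean of two independent experiments.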
# [13] = target: [Pyruvate dehydrogenase (acetyl-transferring)] kinase isozyme 4, mitochondrial (Homo sapiens) (UniProt Q16654); experiment: Inhibition of recombinant human full length PDHK4 at 1 uM using KKKYHGHSMSDPGVSYRT as substrate incubated for 40 mins in presence of [gamma-33P]-ATP by scintillation counting method relative to control; procedure, shortened: as §1
# [14] = target: Mitogen-activated protein kinase kinase kinase 3 (Homo sapiens) (UniProt Q99759); experiment: Inhibition of recombinant human full length MEKK3 at 1 uM using myelin basic protein as substrate incubated for 40 mins in presence of [gamma-33P]-ATP by scintillation counting method relative to control
# [15] = target: Protein kinase C epsilon type (Homo sapiens) (UniProt Q02156); experiment: Inhibition of recombinant human PKCepsilon (2 to end residues) at 1 uM using ERMRPRKRQGSVRRRV as substrate incubated for 40 mins in presence of [gamma-33P]-ATP by scintillation counting method relative to control
# [16] = target: Serine/threonine-protein kinase 38-like (Homo sapiens) (UniProt Q9Y2H1); experiment: Inhibition of recombinant human NDR2 (83 to end residues) at 1 uM using RSRSRSRSRSRSRSR as substrate incubated for 40 mins in presence of [gamma-33P]-ATP by scintillation counting method relative to control
# [17] = target: Casein kinase I isoform gamma-2 (Homo sapiens) (UniProt P78368); experiment: Inhibition of recombinant human CK1gamma2 (18 to end residues) at 1 uM using KRRRALS(p)VAS as substrate incubated for 40 mins in presence of [gamma-33P]-ATP by scintillation counting method relative to control; procedure, shortened: as §2
# [18] = target: Insulin-like growth factor 1 receptor (Homo sapiens) (UniProt P08069); experiment: Inhibition of recombinant human IGF1R (959 to end residues) at 1 uM using KKKSPGEYVNIEFG as substrate incubated for 40 mins in presence of [gamma-33P]-ATP by scintillation counting method relative to control
# [19] = target: Eukaryotic elongation factor 2 kinase (Homo sapiens) (UniProt O00418); experiment: Inhibition of recombinant human eEF-2K (2 to end residues) at 1 uM using RKKFGESEKTKTKEFL as substrate incubated for 40 mins in presence of [gamma-33P]-ATP by scintillation counting method relative to control; procedure, shortened: as §1
# Proto-oncogene tyrosine-protein kinase ROS (Homo sapiens), sequence (P08922 whole entry): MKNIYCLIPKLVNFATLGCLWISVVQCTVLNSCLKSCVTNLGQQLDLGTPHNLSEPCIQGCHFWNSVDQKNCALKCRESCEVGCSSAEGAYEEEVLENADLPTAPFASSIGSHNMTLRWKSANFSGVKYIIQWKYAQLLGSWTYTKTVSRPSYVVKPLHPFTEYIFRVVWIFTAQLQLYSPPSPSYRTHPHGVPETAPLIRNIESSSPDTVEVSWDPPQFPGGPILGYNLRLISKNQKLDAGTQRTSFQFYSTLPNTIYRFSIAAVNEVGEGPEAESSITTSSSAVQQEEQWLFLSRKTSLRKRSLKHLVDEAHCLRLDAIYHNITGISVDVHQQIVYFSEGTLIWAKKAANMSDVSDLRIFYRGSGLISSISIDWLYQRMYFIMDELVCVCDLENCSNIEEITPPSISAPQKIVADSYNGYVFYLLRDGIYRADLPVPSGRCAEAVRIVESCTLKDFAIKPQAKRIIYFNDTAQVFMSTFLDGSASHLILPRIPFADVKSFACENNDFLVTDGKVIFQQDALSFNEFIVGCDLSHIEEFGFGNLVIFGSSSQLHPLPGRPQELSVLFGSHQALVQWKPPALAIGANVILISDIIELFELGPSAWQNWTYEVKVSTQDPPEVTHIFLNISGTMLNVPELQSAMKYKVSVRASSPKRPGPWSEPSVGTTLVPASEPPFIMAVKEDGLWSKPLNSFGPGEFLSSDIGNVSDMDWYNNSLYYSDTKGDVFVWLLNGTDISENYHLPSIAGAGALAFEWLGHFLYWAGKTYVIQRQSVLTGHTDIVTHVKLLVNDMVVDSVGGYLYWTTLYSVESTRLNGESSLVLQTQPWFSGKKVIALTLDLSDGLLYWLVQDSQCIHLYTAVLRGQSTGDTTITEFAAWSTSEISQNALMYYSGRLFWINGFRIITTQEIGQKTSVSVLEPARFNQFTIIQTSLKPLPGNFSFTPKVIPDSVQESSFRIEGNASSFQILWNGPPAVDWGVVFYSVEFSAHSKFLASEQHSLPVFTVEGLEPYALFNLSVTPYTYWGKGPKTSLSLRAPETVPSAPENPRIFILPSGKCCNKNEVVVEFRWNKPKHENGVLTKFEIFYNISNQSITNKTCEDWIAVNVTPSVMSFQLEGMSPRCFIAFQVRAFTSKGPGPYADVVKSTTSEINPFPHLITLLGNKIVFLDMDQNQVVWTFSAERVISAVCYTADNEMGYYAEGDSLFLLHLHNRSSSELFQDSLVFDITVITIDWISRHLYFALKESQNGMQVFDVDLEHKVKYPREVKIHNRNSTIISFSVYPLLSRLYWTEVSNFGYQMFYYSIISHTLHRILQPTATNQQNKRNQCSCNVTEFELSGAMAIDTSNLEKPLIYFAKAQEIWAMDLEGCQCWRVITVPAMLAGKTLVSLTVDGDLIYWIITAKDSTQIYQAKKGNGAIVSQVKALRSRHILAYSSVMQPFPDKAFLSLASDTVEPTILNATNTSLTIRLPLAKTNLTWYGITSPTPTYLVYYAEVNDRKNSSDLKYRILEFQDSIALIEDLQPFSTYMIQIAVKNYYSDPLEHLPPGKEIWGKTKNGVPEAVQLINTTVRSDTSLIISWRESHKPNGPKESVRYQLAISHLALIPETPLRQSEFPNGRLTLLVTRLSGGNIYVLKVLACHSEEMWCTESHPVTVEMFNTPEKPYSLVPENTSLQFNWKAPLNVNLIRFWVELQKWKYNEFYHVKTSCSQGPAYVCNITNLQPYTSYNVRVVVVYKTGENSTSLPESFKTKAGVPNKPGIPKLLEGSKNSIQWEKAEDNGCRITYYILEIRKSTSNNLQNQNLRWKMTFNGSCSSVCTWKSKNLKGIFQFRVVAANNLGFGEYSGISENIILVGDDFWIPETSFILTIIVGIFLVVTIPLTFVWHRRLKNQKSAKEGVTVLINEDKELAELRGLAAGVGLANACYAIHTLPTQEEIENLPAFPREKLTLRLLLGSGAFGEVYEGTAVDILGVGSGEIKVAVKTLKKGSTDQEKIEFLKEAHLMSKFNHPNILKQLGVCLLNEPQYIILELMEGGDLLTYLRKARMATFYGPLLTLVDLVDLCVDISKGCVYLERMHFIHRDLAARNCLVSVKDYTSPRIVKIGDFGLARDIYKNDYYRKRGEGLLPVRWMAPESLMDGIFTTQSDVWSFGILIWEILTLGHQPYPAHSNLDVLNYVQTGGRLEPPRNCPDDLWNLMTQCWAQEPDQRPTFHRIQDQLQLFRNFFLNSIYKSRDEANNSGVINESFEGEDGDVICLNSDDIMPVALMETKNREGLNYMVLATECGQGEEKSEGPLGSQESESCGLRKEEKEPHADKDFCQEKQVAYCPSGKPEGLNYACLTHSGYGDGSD
# Mitogen-activated protein kinase kinase kinase 3 (Homo sapiens), sequence (Q99759 whole entry): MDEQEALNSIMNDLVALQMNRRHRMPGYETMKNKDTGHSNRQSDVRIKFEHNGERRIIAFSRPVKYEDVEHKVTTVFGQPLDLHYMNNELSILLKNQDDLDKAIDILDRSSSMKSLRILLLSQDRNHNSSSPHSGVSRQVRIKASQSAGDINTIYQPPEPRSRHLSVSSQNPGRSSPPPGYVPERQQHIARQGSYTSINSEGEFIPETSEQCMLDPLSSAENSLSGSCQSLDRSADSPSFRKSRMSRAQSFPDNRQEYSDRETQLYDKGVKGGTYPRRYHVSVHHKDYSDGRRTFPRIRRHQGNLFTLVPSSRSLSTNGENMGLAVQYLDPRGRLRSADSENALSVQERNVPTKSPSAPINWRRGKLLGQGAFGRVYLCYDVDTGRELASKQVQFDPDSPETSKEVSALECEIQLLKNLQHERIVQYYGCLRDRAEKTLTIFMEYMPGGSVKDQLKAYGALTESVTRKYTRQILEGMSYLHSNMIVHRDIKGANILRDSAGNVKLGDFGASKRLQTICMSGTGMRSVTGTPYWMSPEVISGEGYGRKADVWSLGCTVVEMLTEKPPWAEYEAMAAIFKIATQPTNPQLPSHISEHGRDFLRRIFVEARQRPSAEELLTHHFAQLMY
# Death-associated protein kinase 1 (Homo sapiens), sequence (P53355 whole entry, looked up, the tested form may be a part): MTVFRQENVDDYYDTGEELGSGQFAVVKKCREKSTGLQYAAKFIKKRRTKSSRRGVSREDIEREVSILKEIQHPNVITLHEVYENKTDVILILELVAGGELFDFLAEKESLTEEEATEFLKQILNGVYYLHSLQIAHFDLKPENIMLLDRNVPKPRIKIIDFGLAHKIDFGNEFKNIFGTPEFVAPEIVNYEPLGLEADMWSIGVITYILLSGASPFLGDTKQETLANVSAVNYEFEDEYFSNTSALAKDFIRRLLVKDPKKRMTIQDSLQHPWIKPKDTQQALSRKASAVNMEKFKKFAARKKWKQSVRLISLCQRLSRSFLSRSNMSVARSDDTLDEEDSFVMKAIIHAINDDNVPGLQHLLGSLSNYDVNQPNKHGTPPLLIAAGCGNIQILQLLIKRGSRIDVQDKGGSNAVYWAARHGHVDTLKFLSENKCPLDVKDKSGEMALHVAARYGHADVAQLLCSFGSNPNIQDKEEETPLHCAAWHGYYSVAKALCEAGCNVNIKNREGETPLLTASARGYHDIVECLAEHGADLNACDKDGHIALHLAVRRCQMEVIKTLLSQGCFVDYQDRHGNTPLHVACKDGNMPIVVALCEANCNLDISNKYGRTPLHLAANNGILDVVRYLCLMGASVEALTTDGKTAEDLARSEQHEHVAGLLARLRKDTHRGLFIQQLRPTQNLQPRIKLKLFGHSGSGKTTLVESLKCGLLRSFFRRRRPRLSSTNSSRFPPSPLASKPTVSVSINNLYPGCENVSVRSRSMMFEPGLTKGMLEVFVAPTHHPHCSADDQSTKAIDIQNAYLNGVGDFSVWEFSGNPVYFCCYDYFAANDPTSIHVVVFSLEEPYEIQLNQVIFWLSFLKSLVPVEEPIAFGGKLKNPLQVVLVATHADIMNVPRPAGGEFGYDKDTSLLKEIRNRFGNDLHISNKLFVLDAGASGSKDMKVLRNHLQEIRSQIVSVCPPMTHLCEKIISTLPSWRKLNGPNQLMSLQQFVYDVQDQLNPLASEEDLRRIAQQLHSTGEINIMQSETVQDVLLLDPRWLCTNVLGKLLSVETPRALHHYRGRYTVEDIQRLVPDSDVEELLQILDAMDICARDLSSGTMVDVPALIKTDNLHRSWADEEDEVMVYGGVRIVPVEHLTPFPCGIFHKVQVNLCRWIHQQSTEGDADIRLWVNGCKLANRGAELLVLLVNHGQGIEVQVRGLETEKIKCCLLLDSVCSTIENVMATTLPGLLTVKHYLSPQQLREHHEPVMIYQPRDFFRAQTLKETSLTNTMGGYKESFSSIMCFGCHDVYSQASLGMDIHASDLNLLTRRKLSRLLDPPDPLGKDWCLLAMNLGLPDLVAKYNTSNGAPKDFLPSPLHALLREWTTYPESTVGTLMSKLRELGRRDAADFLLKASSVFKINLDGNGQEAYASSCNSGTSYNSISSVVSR
# Protein kinase C epsilon type (Homo sapiens), sequence (Q02156 whole entry): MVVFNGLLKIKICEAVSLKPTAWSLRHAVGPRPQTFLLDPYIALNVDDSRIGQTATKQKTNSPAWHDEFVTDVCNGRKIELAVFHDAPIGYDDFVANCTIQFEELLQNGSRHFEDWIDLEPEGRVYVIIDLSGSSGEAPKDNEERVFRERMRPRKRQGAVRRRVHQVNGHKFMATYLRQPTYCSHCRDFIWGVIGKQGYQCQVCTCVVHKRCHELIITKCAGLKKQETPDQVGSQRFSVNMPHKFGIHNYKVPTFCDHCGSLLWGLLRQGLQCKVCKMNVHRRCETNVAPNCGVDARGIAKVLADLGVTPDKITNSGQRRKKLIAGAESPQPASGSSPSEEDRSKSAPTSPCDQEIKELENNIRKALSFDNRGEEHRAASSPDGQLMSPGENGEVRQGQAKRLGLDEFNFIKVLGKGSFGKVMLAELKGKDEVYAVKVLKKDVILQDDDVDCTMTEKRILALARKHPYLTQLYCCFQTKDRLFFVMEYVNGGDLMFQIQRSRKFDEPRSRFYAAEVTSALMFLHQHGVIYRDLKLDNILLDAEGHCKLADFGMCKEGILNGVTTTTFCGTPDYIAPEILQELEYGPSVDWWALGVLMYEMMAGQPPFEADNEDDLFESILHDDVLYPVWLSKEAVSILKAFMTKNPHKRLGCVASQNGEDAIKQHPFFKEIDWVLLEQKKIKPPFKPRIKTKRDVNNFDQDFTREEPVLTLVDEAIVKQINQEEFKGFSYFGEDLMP
smiles,measurement,setting,value
COc1cc2nccc(Oc3ccc(NC(=O)C4(C(=O)Nc5ccc(F)cc5)CC4)cc3)c2cc1OC [CABOZANTINIB],Activity,SiHa,Active
Cc1ccc(NC(=O)C2(C(=O)Nc3ccc(Nc4ncc(F)c(-c5cc(F)c6nc(C)n(C(C)C)c6c5)n4)cc3)CC2)cc1,inhibition,[1],49%
same,inhibition,T47D,Active
same,inhibition,[2],0%
same,Activity,[3],Non-Toxic
same,inhibition,[4],60%
same,inhibition,[5],43%
same,inhibition,[6],58%
same,Activity,[7],Toxic
same,inhibition,[8],36%
same,inhibition,[9],83%
same,inhibition,[10],5%
same,inhibition,[11],17%
same,inhibition,[12],36%
same,inhibition,[13],0%
same,inhibition,[14],78%
same,inhibition,[15],16%
same,inhibition,[16],33%
same,inhibition,[17],49%
same,inhibition,[18],11%
same,inhibition,[19],0%
